Laboratory results reported in ChEMBL document CHEMBL1126777, “Mono- and bis(aminomethyl)phenylacetic acid esters as short-acting antiarrhythmic agents. 2” (J Med Chem, 1993).

What was measured:
Cavia porcellus [1] = species: Cavia porcellus; test: Dose required to convert acetylstrophanthidin-induced arrhythmia in guinea pig right atria to normal sinus rhythm (number of tissues converted to NSR/number of tissues tested=2/4); assay type: functional
[2] = In vitro determination of human blood elimination half-life; assay type: ADME; conditions: whole blood
Cavia porcellus [3] = species: Cavia porcellus; test: Dose required to convert acetylstrophanthidin-induced arrhythmia in guinea pig right atria to normal sinus rhythm (number of tissues converted to NSR/number of tissues tested=4/4); assay type: functional
[4] = Distribution coefficient was determined; assay type: physicochemical; conditions: octanol/water
Outline: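 Octanol and 0.1 M phosphate buffer at pH 7.4 were pre-saturated with each other by shaking for 16 h. About 5 mg of compound was dissolved in 10 mL buffer. A 5-mL portion was shaken with 5 mL octanol and centrifuged for 5 min. Absorbance of the aqueous phase at 280 nm was read before and after partitioning, diluted to 0.4–0.9. DC = (initial − final)/final, each × dilution factor; mean of two determinations.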

Cavia porcellus [5] = species: Cavia porcellus; test: Dose required to convert acetylstrophanthidin-induced arrhythmia in guinea pig right atria to normal sinus rhythm (number of tissues converted to NSR/number of tissues tested=5/5); assay type: functional
Cavia porcellus [6] = species: Cavia porcellus; test: Dose required to convert acetylstrophanthidin-induced arrhythmia in guinea pig right atria to normal sinus rhythm (number of tissues converted to NSR/number of tissues tested=8/8); assay type: functional
Cavia porcellus [7] = species: Cavia porcellus; test: Dose required to convert acetylstrophanthidin-induced arrhythmia in guinea pig right atria to normal sinus rhythm (number of tissues converted to NSR/number of tissues tested=1/3); assay type: functional
Cavia porcellus [8] = species: Cavia porcellus; test: Dose required to convert acetylstrophanthidin-induced arrhythmia in guinea pig right atria to normal sinus rhythm (number of tissues converted to NSR/number of tissues tested=3/3); assay type: functional
Canis familiaris [9] = test: In vivo determination of antiarrhythmic activity as the dose required for the production of 50% normal sinus beats in ouabain dog; assay type: functional; conditions: Canis lupus familiaris, Heart
Outline: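 Dogs with ouabain-induced arrhythmia received the agent by intravenous infusion at 500 µg/kg/min. ED50 is the cumulative administered dose (mg/kg) at which 50% of beats were normal sinus beats; number of animals given.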

Canis familiaris [10] = test: In vivo determination of antiarrhythmic activity as the dose required for the production of 80% normal sinus beats in Harris dog; assay type: functional; conditions: Canis lupus familiaris, Heart
Outline: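 Harris dog arrhythmia model with intravenous infusion at 150, 225 or 300 µg/kg/min depending on agent. Effective dose is the cumulative administered dose (mg/kg) giving 80% normal sinus beats; number of animals given.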

Cavia porcellus [11] = species: Cavia porcellus; test: Dose required to convert acetylstrophanthidin-induced arrhythmia in guinea pig right atria to normal sinus rhythm (number of tissues converted to NSR/number of tissues tested=3/5); assay type: functional
Cavia porcellus [12] = species: Cavia porcellus; test: Dose required to convert acetylstrophanthidin-induced arrhythmia in guinea pig right atria to normal sinus rhythm (number of tissues converted to NSR/number of tissues tested=6/6); assay type: functional
Cavia porcellus [13] = species: Cavia porcellus; test: Dose required to convert acetylstrophanthidin-induced arrhythmia in guinea pig right atria to normal sinus rhythm (number of tissues converted to NSR/number of tissues tested=3/4); assay type: functional
Cavia porcellus [14] = species: Cavia porcellus; test: Dose required to convert acetylstrophanthidin-induced arrhythmia in guinea pig right atria to normal sinus rhythm (number of tissues converted to NSR/number of tissues tested=1/4); assay type: functional
[15] = In vitro determination of human blood elimination half-life; not determined because more than 90% of the drug was metabolized in min; assay type: ADME; conditions: whole blood

SMILES	half-life [2]	ED (Cavia porcellus [3])	DC [4]	other results
O=C(Cc1cc(CN2CCCC2)c(O)c(CN2CCCC2)c1)OCC1CCc2ccccc2C1 (configuration not stated)	2.3 min			ED (Cavia porcellus [1]): 6 µg/mL
O=C(Cc1cc(CN2CCCC2)c(O)c(CN2CCCC2)c1)OCc1c(F)c(F)c(F)c(F)c1F	11 min	7.5 µg/mL		
O=C(Cc1cc(CN2CCCC2)c(O)c(CN2CCCC2)c1)OCCc1ccccc1	16.8 min	2.8 µg/mL		
O=C(Cc1ccc(CN2CCCC2)cc1)OCC1COc2ccccc2O1 (configuration not stated)	< 1 min	10 µg/mL	22.1	
O=C(Cc1cc(CN2CCCC2)c(O)c(CN2CCCC2)c1)OCCc1cccs1	35.9 min	3 µg/mL		
O=C(Cc1cc(CN2CCCC2)c(O)c(CN2CCCC2)c1)OCc1ccco1	2.5 min			ED (Cavia porcellus [5]): 29.4 µg/mL
O=C(Cc1cccc(CN2CCCC2)c1)OCC1COc2ccccc2O1 (configuration not stated)	< 1 min		39.5	ED (Cavia porcellus [6]): 6.9 µg/mL
O=C(Cc1cc(CN2CCCC2)c(O)c(CN2CCCC2)c1)OCC1CCCCO1 (configuration not stated)	3.3 min			ED (Cavia porcellus [7]): 20 µg/mL
CN1CCN(Cc2cc(CC(=O)OCC3COc4ccccc4O3)ccc2O)CC1 (configuration not stated)		2.5 µg/mL	24	
O=C(Cc1ccc(O)c(CN2CCC(N3CCCCC3)CC2)c1)OCC1COc2ccccc2O1 (configuration not stated)	< 1 min		9.6	ED (Cavia porcellus [8]): 8.3 µg/mL
CCN(CC)CC(=O)Nc1c(C)cccc1C [LIDOCAINE]			19.2	ED50 (Canis familiaris [9]): 8.8 mg/kg; ED50 (Canis familiaris [10]): 37.5 mg/kg
O=C(Cc1cc(CN2CCCC2)c(O)c(CN2CCCC2)c1)OCCOc1ccccc1	2.5 min	16.2 µg/mL		
O=C(Cc1cc(CN2CCCC2)c(O)c(CN2CCCC2)c1)OCCN1C(=O)c2ccccc2C1=O	3.8 min			ED (Cavia porcellus [11]): 23.3 µg/mL
O=C(Cc1cc(CN2CCCC2)c(O)c(CN2CCCC2)c1)OCc1ccoc1	10.1 min			ED (Cavia porcellus [12]): 27.5 µg/mL
O=C(Cc1cc(CN2CCCC2)c(O)c(CN2CCCC2)c1)OCc1ccc2c(c1)OCO2	9.2 min			ED (Cavia porcellus [13]): 10.7 µg/mL
O=C(Cc1cc(CN2CCCC2)c(O)c(CN2CCCC2)c1)OCc1cccs1	3.5 min	5.5 µg/mL	0.73	ED50 (Canis familiaris [9]): 3.8 mg/kg; ED50 (Canis familiaris [10]): 10.5 mg/kg
O=C(Cc1ccc(O)c(CN2CCN(CC(=O)N3CCCC3)CC2)c1)OCC1COc2ccccc2O1 (configuration not stated)	< 1 min	22.5 µg/mL	7.1	
O=C(Cc1cc(CN2CCCC2)c(O)c(CN2CCCC2)c1)OCC1COc2ccccc2O1 (configuration not stated)	7.1 min		2.62	ED50 (Canis familiaris [9]): 4.8 mg/kg; ED (Cavia porcellus [5]): 7.3 µg/mL; ED50 (Canis familiaris [10]): 14 mg/kg
O=C(Cc1cc(CN2CCCC2)c(O)c(CN2CCCC2)c1)OCC1CCCO1 (configuration not stated)	3.5 min			ED (Cavia porcellus [14]): 40 µg/mL
O=C(Cc1cc(CN2CCCC2)c(O)c(CN2CCCC2)c1)OCc1ccc([N+](=O)[O-])cc1	6.2 min	5.2 µg/mL		
O=C(Cc1cc(CN2CCCC2)c(O)c(CN2CCCC2)c1)OCCc1ccsc1	34.8 min	6.2 µg/mL		
O=C(Cc1ccc(O)c(CN2CCCC2)c1)OCC1COc2ccccc2O1 (configuration not stated)		1.2 µg/mL	36.3	half-life [15]: < 1 min
COc1ccc2c(COC(=O)Cc3cc(CN4CCCC4)c(O)c(CN4CCCC4)c3)cc(=O)oc2c1				ED (Cavia porcellus [8]): 11.7 µg/mL
